Our source for the GI50, C50 and K app values is ChEMBL document CHEMBL1135379, “Polyhydroxylated azepanes as new motifs for DNA minor groove binding agents” (2002).

One experiment concerns HCT-116. Description: Tested for in vitro concentration required to inhibit growth by 50% against HCT116 human colon cancer cell line. In kind it is functional.
A further experiment relates to NCI/ADR-RES. Description: Tested for in vitro concentration required to inhibit growth by 50% against MCF-7/ADR human breast cancer cell line cell line. In kind it is functional.
A further experiment relates to MCF7. Description: Tested for in vitro concentration required to inhibit growth by 50% against MCF-7 human breast cancer cell line cell line. Format: functional.
Experiment [1] relates to Nucleic Acid. The experiment can be described thus: Concentration required to displace 50% of the ethidium from a preformed, intercalated complex. In kind it is nucleic-acid assay. In outline:
(§1)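 Ethidium displacement (Cain et al. method), pH 7.0. A preformed DNA–ethidium intercalated complex in HEPES buffer with NaCl and EDTA is titrated with ligand while intercalated-ethidium fluorescence is monitored. C50 is the ligand concentration that displaces 50% of the ethidium. K_app = (1.26 × K_e)/C50, using the known ethidium binding constant under these conditions. Means of three experiments.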

In a further experiment the test system is HT-29. The experiment can be described thus: Tested for in vitro concentration required to inhibit growth by 50% against HT-29 human colon cancer cell line. In kind it is functional.
The test system of experiment [2] is Nucleic Acid. The experiment can be described thus: Apparent binding constant was calculated. In kind it is nucleic-acid assay. In outline:
as §1

Molecules are shown by their SMILES.

Take `CC1(C)O[C@H]2[C@H](O1)[C@H](O)CN(c1ccc(OCCCOc3ccc(N4C[C@@H](O)[C@H]5OC(C)(C)O[C@@H]5[C@H](O)C4)cc3)cc1)C[C@H]2O`: the GI50 in the experiment on HCT-116 is 32 µM; in the experiment on NCI/ADR-RES, greater than 50 µM; with MCF7, 33 µM; in the experiment on HT-29, 40 µM. This molecule returned a C50 in the experiment on Nucleic Acid [1] of 703 µM. In addition, in the experiment on Nucleic Acid [2], the K app is 17000 M⁻¹.
Take `Cn1cc(NC(=O)c2cc(NC(=O)c3cc(NC=O)cn3C)cn2C)cc1C(=O)NCCC(=N)N`: the C50 with Nucleic Acid [1] came out at 1.8 µM. Further, the K app with Nucleic Acid [2] was 6.7e+06 M⁻¹.
Take `OC1CN(Cc2ccc(OCCCOc3ccc(CN4C[C@@H](O)[C@@H](O)[C@H](O)[C@H](O)C4)cc3)cc2)C[C@@H](O)[C@@H](O)C1O` (single isomer, unassigned): the concentration for 50% growth inhibition (GI50) in the experiment with HCT-116 was greater than 50 µM; in the experiment with NCI/ADR-RES, greater than 50 µM; with MCF7 it was greater than 50 µM; with HT-29, 24 µM. In the experiment on Nucleic Acid [1], this molecule showed a C50 of 61.6 µM. In the experiment on Nucleic Acid [2], the K app is 190000 M⁻¹.
Consider `CC1(C)O[C@H]2[C@H](O1)[C@H](O)CN(Cc1ccc(OCCCOc3ccc(CN4CC(O)[C@H]5OC(C)(C)O[C@@H]5[C@H](O)C4)cc3)cc1)C[C@H]2O` (single isomer, unassigned), for which the GI50 turned out to be 6 µM with HCT-116, 10 µM in the experiment on NCI/ADR-RES, 24 µM with MCF7 and 23 µM in the experiment with HT-29.
In turn, `OC1CN(Cc2ccc(OCCCOc3ccc(CN4C[C@H](O)[C@@H](O)[C@H](O)[C@@H](O)C4)cc3)cc2)C[C@H](O)[C@@H](O)C1O` (single isomer, unassigned) yielded a C50 in the experiment with Nucleic Acid [1] of 97 µM. Further, in the experiment on Nucleic Acid [2], the K app is 120000 M⁻¹.
For `O=C(O)CCCc1ccc(N(CCCl)CCCl)cc1` [CHLORAMBUCIL], the GI50 in the experiment on HCT-116 was 105 µM; in the experiment on NCI/ADR-RES, 56 µM; in the experiment with MCF7, 30 µM; in the experiment with HT-29, 129 µM.
The like results for `COc1cccc2c1C(=O)c1c(O)c3c(c(O)c1C2=O)C[C@@](O)(C(=O)CO)C[C@@H]3O[C@H]1C[C@H](N)[C@H](O)[C@H](C)O1` [DOXORUBICIN] were, in that order, 0.023 µM, 16.7 µM, 0.013 µM and 0.056 µM.
With `N=C(N)c1ccc(OCCCOc2ccc(C(=N)N)cc2)cc1` [PROPAMIDINE], the results for the GI50 in the experiment on HCT-116, with MCF7 and in the experiment on HT-29 were 11 µM, 9 µM and greater than 50 µM, respectively. Also, the C50 with Nucleic Acid [1] is 25.6 µM. Moreover, the K app in the experiment with Nucleic Acid [2] was 470000 M⁻¹.
